In ChEMBL document CHEMBL4321816, “Identification of 2,6-Disubstituted 3H-Imidazo[4,5-b]pyridines as Therapeutic Agents for Dysferlinopathies through Phenotypic Screening on Patient-Derived Induced Pluripotent Stem Cells” (J Med Chem, 2019):
In brackets after ≈: the same amount, converted by molar mass. Activity calls are given as the source filed them. The calls are words filed in the database; no cut-off is given here.

Assays:
[1] = (§1) Anti-dysferlinopathy activity in human dermal myocytes derived from dysferlinopathy patient dermal fibroblast iPSC harboring dysferlin c.2997 G > T (p. W999C)/c.1958G deletion mutant assessed as increase in dysferlin expression incubated for 24 hrs by immunostaining assay; format: functional
Procedure, shortened: (§2)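 iPSCs from a dysferlinopathy patient's dermal fibroblasts carrying a stably transfected Tet-MyoD1 vector. Differentiated to myocytes by doxycycline (1 µg/mL) MyoD induction, then treated on day 7 for 24 h at 0.003–10 µM (0.1% DMSO final). Fixed, immunostained for dysferlin and MHC, and imaged. Read-out: 488 nm intensity in the dysferlin/MHC double-positive area. EC150 is the concentration giving 50% increase over median DMSO wells, from a 4-parameter logistic fit.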

[2] = Permeability of compound in pH 7.4 in PRISMA HT buffer at 10 umol/L incubated for 3 hrs by LC/MS/MS based PAMPA assay; format: ADME; conditions: read-out: permeability
Procedure, shortened: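 PAMPA: donor wells held PRISMA HT buffer (pH 7.4) with 10 µmol/L compound, and the acceptor filter was coated with GIT-0 lipid over sink buffer. Incubated 3 h at room temperature, then compound in donor and acceptor wells measured by LC/MS/MS.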

[3] = Aqueous solubility in pH 6.8 by HPLC analysis; format: physicochemical; conditions: buffer
Procedure, shortened: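 Compound added from DMSO solution to aqueous buffer at pH 6.8 and incubated. Precipitate removed by filtration. Dissolved compound in the filtrate quantified by plate reader or HPLC.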

Homo sapiens = species on record: Homo sapiens; experiment: as §1; format: functional; procedure, shortened: as §2
HepG2 = experiment: Cytotoxicity against human HepG2 cells assessed as reduction in cell viability after 24 hrs by Cell Titer Glo assay; format: cell-based; conditions: HepG2, 24 h
Procedure, shortened: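 HepG2 cells in DMEM high glucose with 10% FBS were seeded at 5000 cells/well and grown ~24 h. Compounds were then added for 24 h at 37 °C/5% CO2, and viability read by CellTiter-Glo luminescence. Controls were DMSO wells and medium-only wells. IC50 was taken from a sigmoidal fit of % inhibition.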

Sus scrofa = species on record: Sus scrofa; experiment: Competitive inhibition of porcine tubulin alpha/beta at 10 to 100 uM preincubated 30 mins followed by addition of N-(2-(3-(But-3-yn-1-yl)-3H-diazirin-3-yl)ethyl)-5-(2-(phenoxymethyl)-3H-imidazo[4,5-b]pyridin-6-yl)thiophene-3-carboxamide and measured after 15 mins by SDS-PAGE based fluorescence assay
Procedure, shortened: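 Porcine brain tubulin at 25 µg/mL in HEPES isotonic buffer (pH 7.4) pre-incubated 30 min at room temperature with DMSO or compound (1–10 mM DMSO stocks). […] Labeled tubulin was tagged with TAMRA-azide by click reaction, run on SDS-PAGE and scanned for fluorescence, with Coomassie staining for total tubulin.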

SMILES | EC150 [1] | other results
FC(F)(F)c1ccc(CCc2nc3cc(-c4ccco4)cnc3[nH]2)cc1 | >10 µM | 
c1ccc(CCc2nc3cc(-c4ccco4)cnc3[nH]2)cc1 | 5.9 µM | Papp at 3 h, 10 µM [2]: 33.2 ×10⁻⁶ cm/s; solubility [3]: 6.4 µg/mL (≈ 22.1 µM); Activity (Homo sapiens): Dose-dependent effect; IC50 (HepG2): > 100 µM
CC(C)c1ccsc1-c1cnc2[nH]c(COc3ccccc3)nc2c1 | 0.012 µM | 
CC(=O)O[C@H]1C(=O)[C@@]2(C)[C@H]([C@H](OC(=O)c3ccccc3)[C@]3(O)C[C@H](OC(=O)[C@H](O)[C@@H](NC(=O)c4ccccc4)c4ccccc4)C(C)=C1C3(C)C)[C@]1(OC(C)=O)CO[C@@H]1C[C@@H]2O |  | inhibition (Sus scrofa): inactive
COc1ccc(CCc2nc3cc(-c4ccco4)cnc3[nH]2)cc1 | >10 µM | 
COC(=O)Nc1nc2cc(C(=O)c3cccs3)ccc2[nH]1 [NOCODAZOLE] | 1 µM | inhibition (Sus scrofa): Active
Cc1ccsc1-c1cnc2[nH]c(CCc3ccc(F)cc3)nc2c1 | 0.11 µM | 
Cc1ccc(CCc2nc3cc(-c4ccco4)cnc3[nH]2)cc1 | >10 µM | 
Fc1ccc(CCc2nc3cc(-c4cccs4)cnc3o2)cc1 | >10 µM | 
COc1cc2c(c(OC)c1OC)-c1ccc(OC)c(=O)cc1[C@@H](NC(C)=O)CC2 |  | inhibition (Sus scrofa): Active
Fc1ccc(OCc2nc3cc(-c4cccs4)cnc3[nH]2)cc1 | 0.067 µM | 
Cc1nc2[nH]c(CCc3ccc(F)cc3)nc2cc1-c1cccs1 | >10 µM | 
CNC(=O)c1ccsc1-c1cnc2[nH]c(COc3ccccc3)nc2c1 | >10 µM | 
Fc1ccc(CCc2nc3ncc(-c4cccs4)cc3o2)cc1 | >10 µM | 
c1ccc(Cc2nc3cc(-c4ccco4)cnc3[nH]2)cc1 | >10 µM | 
Cc1c(-c2cccs2)cnc2[nH]c(CCc3ccc(F)cc3)nc12 | 0.37 µM | 

SMILES | EC150 [1] | other results
Clc1ccc(CCc2nc3cc(-c4ccco4)cnc3[nH]2)cc1 | 4.3 µM | 
c1ccc(OCc2nc3cc(-c4cccs4)cnc3[nH]2)cc1 | 0.039 µM | inhibition (Sus scrofa): Active
Clc1ccccc1CCc1nc2cc(-c3ccco3)cnc2[nH]1 | >10 µM | 
Fc1ccc(CCc2nc3cc(-c4cccs4)ccc3[nH]2)cc1 | >10 µM | 
N#Cc1ccc(CCc2nc3cc(-c4ccco4)cnc3[nH]2)cc1 | >10 µM | 
Fc1ccc(CCc2nc3cc(-c4ccccc4)cnc3[nH]2)cc1 | 1.3 µM | 
Fc1ccc(CCc2nc3cc(-c4ccco4)cnc3[nH]2)cc1 | 1 µM | 
Cc1ccc(-c2cnc3[nH]c(CCc4ccc(F)cc4)nc3c2)s1 | 6.3 µM | 
COCCOCCNC(=O)c1csc(-c2cnc3[nH]c(COc4ccccc4)nc3c2)c1 | 0.4 µM | 
c1ccc(-c2nc3cc(-c4ccco4)cnc3[nH]2)cc1 | >10 µM | 
Cc1csc(-c2cnc3[nH]c(CCc4ccc(F)cc4)nc3c2)c1 | 1.9 µM | 
C#CCCC1(CCNC(=O)c2csc(-c3cnc4[nH]c(COc5ccccc5)nc4c3)c2)N=N1 | 0.37 µM | 
Clc1cccc(CCc2nc3cc(-c4ccco4)cnc3[nH]2)c1 | >10 µM | 
Fc1ccc(CCc2nc3cc(-c4cccs4)cnc3[nH]2)cc1 | 0.15 µM | 
CNC(=O)c1csc(-c2cnc3[nH]c(COc4ccccc4)nc3c2)c1 | 0.11 µM | 
CC[C@]1(O)C[C@@H]2CN(CCc3c([nH]c4ccccc34)[C@@](C(=O)OC)(c3cc4c(cc3OC)N(C)[C@H]3[C@@](O)(C(=O)OC)[C@H](OC(C)=O)[C@]5(CC)C=CCN6CC[C@]43[C@@H]65)C2)C1 [VINBLASTINE] | 0.074 µM | inhibition (Sus scrofa): inactive
